# Source: PMC6487859 (Journal of the American Chemical Society, 2018)
# Legend:
# [1] = target: T1, PKN3 (Homo sapiens, UniProt Q6P5Z2); experiment: in vitro PKN3 kinase assay; format: biochemical; details: for time-dependent inhibition of PKN3: fixed inhibitor concentration 1 μM, preincubation 0 to 120 min
# Outline: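 Enzyme was preincubated with test compound 30 min, then reacted 30 min at RT with 68 µM ATP plus 1 µCi [γ-32P]ATP. TCA stop, phosphocellulose capture, phosphoric-acid washes, scintillation counting. IC50 came from a 7-point dose-response. Time course used 1 µM compound with 0–120 min preincubation.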
# [2] = target: T1, PKN3; experiment: target engagement pulldown, live HeLa S3 cells, THZ1-DTB; format: cell-based; details: 4 h, Western blot
# [3] = target: T2, CDK7 (Homo sapiens, UniProt P50613); experiment: as above; format: cell-based; details: 4 h, Western blot
# T2 sequence (P50613 2-346 limits assumed): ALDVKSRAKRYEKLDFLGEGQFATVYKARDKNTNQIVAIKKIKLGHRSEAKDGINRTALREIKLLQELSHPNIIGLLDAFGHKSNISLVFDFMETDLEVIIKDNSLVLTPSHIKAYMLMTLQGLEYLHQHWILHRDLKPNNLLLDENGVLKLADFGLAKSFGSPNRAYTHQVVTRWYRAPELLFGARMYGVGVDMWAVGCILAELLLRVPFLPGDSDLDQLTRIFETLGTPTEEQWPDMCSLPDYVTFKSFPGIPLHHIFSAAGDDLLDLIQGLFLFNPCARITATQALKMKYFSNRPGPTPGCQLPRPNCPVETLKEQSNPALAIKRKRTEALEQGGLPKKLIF
# T2 sequence (P51946 whole entry partner): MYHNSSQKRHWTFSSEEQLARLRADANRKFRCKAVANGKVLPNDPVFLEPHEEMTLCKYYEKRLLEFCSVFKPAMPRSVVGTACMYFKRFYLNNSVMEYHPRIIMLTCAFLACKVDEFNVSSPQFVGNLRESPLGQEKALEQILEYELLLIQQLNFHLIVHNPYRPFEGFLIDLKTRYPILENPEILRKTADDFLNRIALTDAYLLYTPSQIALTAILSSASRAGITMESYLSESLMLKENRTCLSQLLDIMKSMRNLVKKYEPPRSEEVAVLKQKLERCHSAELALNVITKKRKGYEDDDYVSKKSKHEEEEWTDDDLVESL
# T2 sequence (P51948 whole entry partner): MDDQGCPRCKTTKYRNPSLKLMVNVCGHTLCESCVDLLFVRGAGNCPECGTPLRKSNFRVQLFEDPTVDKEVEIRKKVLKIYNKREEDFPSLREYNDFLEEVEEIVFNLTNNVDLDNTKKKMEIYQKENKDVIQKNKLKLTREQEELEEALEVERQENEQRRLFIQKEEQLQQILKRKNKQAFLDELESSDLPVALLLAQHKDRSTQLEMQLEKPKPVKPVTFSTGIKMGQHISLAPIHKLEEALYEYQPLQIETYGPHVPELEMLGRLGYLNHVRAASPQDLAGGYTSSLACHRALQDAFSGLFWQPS
# [4] = target: T3, PRKCQ (Homo sapiens, UniProt Q04759); experiment: as above; format: cell-based; details: 4 h, Western blot
# T3 sequence (Q04759 whole entry): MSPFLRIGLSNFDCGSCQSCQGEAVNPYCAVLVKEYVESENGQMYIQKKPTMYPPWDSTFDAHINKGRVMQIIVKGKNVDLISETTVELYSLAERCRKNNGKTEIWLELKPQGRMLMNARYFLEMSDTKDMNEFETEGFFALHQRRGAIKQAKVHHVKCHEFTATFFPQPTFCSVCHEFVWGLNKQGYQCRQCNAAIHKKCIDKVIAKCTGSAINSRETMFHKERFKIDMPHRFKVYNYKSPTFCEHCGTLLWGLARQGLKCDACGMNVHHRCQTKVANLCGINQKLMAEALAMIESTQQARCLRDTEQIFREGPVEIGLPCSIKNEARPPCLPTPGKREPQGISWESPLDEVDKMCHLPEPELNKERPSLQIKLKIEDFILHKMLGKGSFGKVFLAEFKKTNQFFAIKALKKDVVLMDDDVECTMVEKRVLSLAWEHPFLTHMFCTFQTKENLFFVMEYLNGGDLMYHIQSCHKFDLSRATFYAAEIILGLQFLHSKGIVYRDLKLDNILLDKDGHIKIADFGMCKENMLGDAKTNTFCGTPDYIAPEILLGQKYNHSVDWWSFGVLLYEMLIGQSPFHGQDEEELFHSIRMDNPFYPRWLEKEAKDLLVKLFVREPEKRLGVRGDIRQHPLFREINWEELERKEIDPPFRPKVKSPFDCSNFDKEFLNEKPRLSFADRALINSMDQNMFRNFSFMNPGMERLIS
# [5] = test system: CDK12/13; details: live HeLa S3 cells, 4 h; cyclin K as proxy
# [6] = test system: cysteine residues across the proteome; experiment: CITe-Id proteome-wide, HeLa S3 lysates; format: binding, human
# Outline: (§1)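 Precleared on streptavidin resin 1 h at 4 °C, split four ways. DMSO or rising test-compound doses for 1 h at RT, then 2 µM desthiobiotin probe at 4 °C for 18 h. Urea denaturation, DTT/IAA, tryptic digest. Streptavidin-enriched probe peptides were iTRAQ-labelled for RP-SAX-RP LC–MS/MS. Slope of reporter ratios (vs DMSO) against concentration scored each cysteine. Hits exceeded 2 SD over the mean of 527 sites; biological replicates.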
# [7] = target: CDK12 (Homo sapiens, UniProt Q9NYV4); experiment: CITe-Id, HeLa S3 lysates, THZ1-DTB; format: binding; details: competition with 2 μM THZ1-DTB
# Outline: as §1
# [8] = target: CDK13 (Homo sapiens, UniProt Q14004); experiment: CITe-Id, HeLa S3 lysates, THZ1-DTB; format: binding; details: competition with 2 μM THZ1-DTB
# Outline: as §1
# [9] = target: T1, PKN3; experiment: PKN3 in vitro phosphorylation of candidate substrate synthetic peptides; format: biochemical; details: pretreatment 1 μM for 30 min
# Outline: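 Recombinant PKN3 (25 ng) was preincubated with test compound at 1 μM for 30 min. Reactions ran 1 h at 37 °C and were stopped with 1% acetic acid. Peptides were desalted and read by MALDI TOF/TOF. Percent phosphorylation was inferred from the loss of unphosphorylated signal against a no-ATP control; four replicates.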
# [10] = target: protein kinase C theta (PRKCQ) at C661 (Homo sapiens, UniProt Q04759); experiment: CITe-Id, HeLa S3 lysates, THZ1-DTB; format: binding; details: competition with 2 μM THZ1-DTB
# Chain of protein kinase C theta (PRKCQ) at C661 (Q04759 whole entry): as above
# Outline: as §1
# [11] = target: PKN3 at C840 (Homo sapiens, UniProt Q6P5Z2); experiment: CITe-Id, HeLa S3 lysates, THZ1-DTB; format: binding; details: competition with 2 μM THZ1-DTB
# Chain of PKN3 at C840 (Q6P5Z2 whole entry): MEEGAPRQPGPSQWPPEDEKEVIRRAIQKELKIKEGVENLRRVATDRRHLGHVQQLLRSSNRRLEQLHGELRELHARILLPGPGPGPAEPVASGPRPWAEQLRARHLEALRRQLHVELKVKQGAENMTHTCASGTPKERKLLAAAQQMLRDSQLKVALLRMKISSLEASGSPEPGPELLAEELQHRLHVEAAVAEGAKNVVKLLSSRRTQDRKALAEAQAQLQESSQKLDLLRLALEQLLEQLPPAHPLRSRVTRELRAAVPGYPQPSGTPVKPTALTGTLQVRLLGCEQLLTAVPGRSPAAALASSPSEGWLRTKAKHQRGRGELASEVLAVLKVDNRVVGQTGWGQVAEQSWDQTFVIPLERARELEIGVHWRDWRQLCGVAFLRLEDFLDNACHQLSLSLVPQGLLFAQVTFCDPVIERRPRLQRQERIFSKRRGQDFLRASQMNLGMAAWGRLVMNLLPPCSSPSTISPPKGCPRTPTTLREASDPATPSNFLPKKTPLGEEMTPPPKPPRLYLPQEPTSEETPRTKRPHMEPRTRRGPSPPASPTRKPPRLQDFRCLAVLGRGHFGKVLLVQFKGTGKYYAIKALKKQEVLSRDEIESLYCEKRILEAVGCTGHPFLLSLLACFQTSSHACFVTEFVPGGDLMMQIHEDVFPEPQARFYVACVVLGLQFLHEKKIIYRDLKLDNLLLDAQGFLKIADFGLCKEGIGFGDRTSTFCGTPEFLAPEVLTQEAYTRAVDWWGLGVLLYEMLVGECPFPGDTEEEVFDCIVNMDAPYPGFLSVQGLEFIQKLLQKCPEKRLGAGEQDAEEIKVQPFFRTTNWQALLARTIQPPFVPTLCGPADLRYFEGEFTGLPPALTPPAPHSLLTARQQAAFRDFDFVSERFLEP
# Outline: as §1
# [12] = target: T2, CDK7; experiment: CITe-Id, HeLa S3 lysates, THZ1-DTB; format: binding; details: competition with 2 μM THZ1-DTB
# Outline: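 Aliquots pretreated with DMSO or increasing test compound concentrations for 1 h at RT, then 2 μM desthiobiotin probe for 18 h at 4 °C. Denatured, reduced, alkylated, trypsin-digested; probe peptides streptavidin-enriched, iTRAQ-labelled, LC–MS/MS. Cysteine reporter ratios versus the DMSO channel were regressed against concentration, and the slope was taken as the dose response.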
# [13] = target: glycogen synthase kinase 3B (GSK3B) at C14 (Homo sapiens, UniProt P49841); experiment: CITe-Id, HeLa S3 lysates, THZ1-DTB; format: binding; details: competition with 2 μM THZ1-DTB
# Chain of glycogen synthase kinase 3B (GSK3B) at C14 (P49841 whole entry): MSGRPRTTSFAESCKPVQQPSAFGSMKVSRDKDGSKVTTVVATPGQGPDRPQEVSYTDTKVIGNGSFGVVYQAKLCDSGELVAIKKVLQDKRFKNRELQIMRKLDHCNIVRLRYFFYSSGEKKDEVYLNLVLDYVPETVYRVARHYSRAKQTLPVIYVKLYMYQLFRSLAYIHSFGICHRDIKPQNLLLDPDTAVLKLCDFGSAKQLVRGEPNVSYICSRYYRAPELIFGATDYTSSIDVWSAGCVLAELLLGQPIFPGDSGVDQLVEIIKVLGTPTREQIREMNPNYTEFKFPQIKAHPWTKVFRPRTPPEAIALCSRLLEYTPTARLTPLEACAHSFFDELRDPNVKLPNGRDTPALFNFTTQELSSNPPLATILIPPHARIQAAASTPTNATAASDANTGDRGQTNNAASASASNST
# Outline: as §1
# [14] = target: T3, PRKCQ; experiment: SelectScreen kinase assay; format: biochemical; details: 10-dose titration
# [15] = target: T4, CYP1B1 (Homo sapiens, UniProt Q16678); experiment: CITe-Id, HeLa S3 lysates, THZ1-DTB; format: binding; details: competition with 2 μM THZ1-DTB
# T4 sequence (Q16678 1-543): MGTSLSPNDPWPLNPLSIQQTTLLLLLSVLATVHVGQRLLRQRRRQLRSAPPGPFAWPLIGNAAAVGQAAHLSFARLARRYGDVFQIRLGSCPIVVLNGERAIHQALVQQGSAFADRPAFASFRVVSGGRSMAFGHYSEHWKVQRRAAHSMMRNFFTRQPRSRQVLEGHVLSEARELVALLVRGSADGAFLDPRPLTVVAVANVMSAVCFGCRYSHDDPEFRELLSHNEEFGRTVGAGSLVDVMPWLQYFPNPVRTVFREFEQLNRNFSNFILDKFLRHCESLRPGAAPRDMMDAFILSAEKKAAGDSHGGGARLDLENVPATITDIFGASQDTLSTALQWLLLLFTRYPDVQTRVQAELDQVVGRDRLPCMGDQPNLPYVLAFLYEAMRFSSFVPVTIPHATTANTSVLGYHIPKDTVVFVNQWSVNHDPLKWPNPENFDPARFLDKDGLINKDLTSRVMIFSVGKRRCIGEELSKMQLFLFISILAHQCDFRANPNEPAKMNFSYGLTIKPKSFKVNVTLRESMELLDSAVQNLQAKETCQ
# Outline: as §1
# T1 sequence (Q6P5Z2 whole entry): as the sequence (Q6P5Z2 whole entry) above
"IC50 ([1]; read-out: IC50 against PKN3, fixed time-point format, 30 min preincubation) [nM]",number of cysteine residues with dose-dependent competitive binding [6],competitive dose-response at CDK12 cysteine [7],competitive dose-response at CDK13 cysteine [8],PKN3-mediated phosphorylation of EXOC2 (S432) peptide [9],PKN3-mediated phosphorylation of LAD1 (S375) peptide [9],competitive dose-response at PRKCQ C661 [10],competitive dose-response at PKN3 C840 [11],competitive dose-response at CDK7 cysteine [12],competitive dose-response at GSK3B C14 [13],potency against PRKCQ [14],competitive dose-response at CYP1B1 [15],Compound,time-dependent inhibition of PKN3 [1],potency against PKN3 relative to THZ1 (fold less potent) ([1]; fixed time-point format),competition for PKN3 against THZ1-DTB pulldown [2],competition for CDK7 against THZ1-DTB pulldown [3],competition for PRKCQ against THZ1-DTB pulldown [4],competition for CDK12/13 against THZ1-DTB pulldown [5]
,,,,,,,,,,,,CN(C)CCCC(=O)Nc1ccc(C(=O)Nc2cccc(Nc3ncc(Cl)c(-c4c[nH]c5ccccc45)n3)c2)cc1 [THZ1-R],did not show time-dependent inhibition,more than 50 fold,competed poorly,competed poorly,competed poorly,competed poorly
72,eight,dose-dependent competitive binding,dose-dependent competitive binding,partially blocked,partially blocked,dose-dependent THZ1 competitive binding,dose-dependent THZ1 competitive binding,dose-dependent competitive binding,dose-dependent THZ1 competitive binding,weak potency,,CN(C)C/C=C/C(=O)Nc1ccc(C(=O)Nc2cccc(Nc3ncc(Cl)c(-c4c[nH]c5ccccc45)n3)c2)cc1 [THZ1],time dependent,,,strong competition,,
,,,,,,little or no reactivity,little or no reactivity,,gaining some activity,,little or no reactivity,CN(C)C/C=C/C(=O)Nc1ccc(C(=O)N2CCC[C@@H](Nc3ncc(Cl)c(-c4c[nH]c5ccccc45)n3)C2)cc1 [THZ531],,,,,,
